This is a sample that favours compounds with a hit; in the whole collection about 1.8% have one here.
TNAP inh noacc: blocks human TNAP activity with no phosphate acceptor present; purified TNAP, CDP-star luminescence, 30 min; actives 0.26% (n = 200,000); AID 1012; inhibition, % at 20 µM;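 active means tissue-nonspecific alkaline phosphatase inhibition above about 50% at 20 µM in the single-dose screen, limit read from the data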;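 further: 0% = DMSO negative control and 100% = EDTA positive control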
Autophagy mod: autophagy modulation, high-content screen | MEF GFP-LC3 puncta imaging; test concentration mostly 10 µM | calls only at 10 µM (by protocol) | actives 0.98% (n = 190,000) | AID 463193;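 active means percentage of spot-positive cells more than 3 SD above its plate mean, without a fluorescence outlier flag or 80% toxicity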;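 further: spot-positive cell cutoff set from DMSO-treated cells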
p47phox inh: blocks human p47phox regulatory protein of NADPH oxidases | P14598 | p47phox/p22phox peptide binding, fluorescence polarization, 2 h | inhibition, % at 24.7 µM | actives 0.53% (n = 220,000) | AID 1274;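 active means inhibition above about 30%, limit read from the data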;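 further: 0% = p47phox with labelled peptide and 100% = labelled peptide alone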
Target sequence (P14598 whole entry, looked up): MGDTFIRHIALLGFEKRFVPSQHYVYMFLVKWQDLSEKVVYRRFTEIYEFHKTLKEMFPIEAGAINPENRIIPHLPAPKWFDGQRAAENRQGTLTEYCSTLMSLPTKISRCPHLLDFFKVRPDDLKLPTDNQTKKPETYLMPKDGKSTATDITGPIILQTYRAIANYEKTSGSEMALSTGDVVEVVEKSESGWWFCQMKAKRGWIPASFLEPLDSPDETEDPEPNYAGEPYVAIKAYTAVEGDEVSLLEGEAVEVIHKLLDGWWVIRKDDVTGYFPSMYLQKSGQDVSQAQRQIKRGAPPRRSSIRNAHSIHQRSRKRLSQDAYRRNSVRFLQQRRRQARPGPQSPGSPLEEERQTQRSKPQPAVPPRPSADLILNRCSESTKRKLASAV
Ins promoter up: MIN6 insulin promoter up-regulation | MIN6 insulin promoter-GFP reporter, high-content imaging; hits give high values | actives 0.3% (n = 190,000) | z-score at 5 µM;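 active means z-score above 3 at 5 µM with at least 500 cells counted in the well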
TNAP inh hiacc: inhibitors of human TNAP at high phosphate acceptor concentration. P05186. purified TNAP, CDP-star luminescence, 1 M DEA. inhibition, % at 20 µM. actives 0.03% (n = 200,000);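 active means over 50% inhibition of tissue-nonspecific alkaline phosphatase at 20 µM in the single-dose screen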;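 further: plate controls were DMSO wells for no effect and EDTA-quenched wells as full inhibition for full effect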
TNAP act hi DEA: increases human TNAP activity under high phosphate acceptor concentration. P05186. purified TNAP, CDP-star luminescence, 1 M DEA, 30 min; hits give high values; 0 = EDTA background, 1 = DMSO-only activity. activation factor at 20 µM. 200,000 tested, under 10 active. AID 1136;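 active means activation factor at least 2 at 20 µM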
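Dosing: 20 µM single point. System: human TNAP. Amount: TNAP 1/800 final. Incubation: 30 min, room temperature. Read-out: TNAP activation factor scaled between EDTA and DMSO control wells. Signal: luminescence from CDP-star hydrolysis. Medium: 1 M DEA, pH 9.8, Mg2+, Zn2+. Control set: EDTA negative control, DMSO positive control.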
The depositor's hits bear a star; i = inactive; x = not tested or not shown; + = active, no number.

SMILES	TNAP inh noacc	Autophagy mod	p47phox inh	Ins promoter up	TNAP inh hiacc	TNAP act hi DEA
COc1ccccc1N1C(=O)C=C(Sc2nc(C)cc(C)n2)C1=O	x	x	18.0	0.04	x	x
O=C1CCCC(O)=C1N=Nc1ccc2c(c1)OCO2	18.9	i	-41.9	-0.29	19.1	0.8
Cc1nnc(SCc2nc3ccccc3s2)n1-c1ccccc1	-12.2	i	-10.1	1.57	-1.3	1
Cc1ccc(C(=O)NCc2ccccn2)cc1Cl	-7.3	i	-10.8	-0.84	-2.6	1
Cc1ccc2c(c1)nnn2C1CCN(CC(=O)NNC(=O)c2ccco2)CC1	-127.6	i	13.2	x	-1.3	1
c1ccc(-c2nc(-c3ccccn3)no2)cc1	-3.9	i	-3.4	x	0.5	1
Cn1c(=O)c2c(-c3ccccc3)n(C3CCCCC3)cc2n(C)c1=O	-5.7	i	56.9*	1.23	-1.2	1
CNS(=O)(=O)c1cccc(C(=O)OCC(=O)N2CCc3ccccc3C2)c1	25.3	i	30.1*	0.21	-7.8	1.1
Nc1nnc(SCC(=O)c2ccc3ccccc3c2)s1	-11.0	i	92.4*	1.56	-5.5	1.1
CC(C)c1nc2sc3c(NCc4ccccc4)ncnc3c2c2c1COC(C)(C)C2	-24.6	+	-5.5	-0.62	-7.3	1.1
Cc1cnn(Cc2cccnc2)c1N	x	x	-12.3	0.48	x	x
CC(NS(C)(=O)=O)C(c1cccs1)N1CCN(Cc2ccccc2)CC1 (stereo unspecified)	-8.1	i	168.6*	0.2	1.5	1
N#Cc1c(NC(=O)CSc2nnc(-c3ccncc3)n2CC2CCCO2)sc2c1CCCC2 (stereo unspecified)	28.9	i	-10.6	x	51.1*	0.5
Cc1ccsc1/C=N/NC(=O)c1cccnc1	x	x	-13.6	-0.47	x	x
CCOc1ccc(C2CC(=O)n3nc(C45CC6CC(CC(C6)C4)C5)nc3S2)cc1OC (stereo unspecified)	84.8*	i	-11.7	0.03	-3.3	1
COC(C/C=C\[C@@H](O)COCc1ccccc1)OC	x	x	-2.9	0.85	x	x
Cc1cc2nc3c(=O)n(C4CCCCC4)c(=O)[nH]c3nc2cc1N	-3.4	i	-15.6	x	13.3	0.9
Cc1ccccc1-n1sc2cc(F)ccc2c1=O	-7.4	i	102.3*	1.6	-3.1	1
Cc1ccc(NC(=S)N/N=C/c2c(C)[nH]c3ccccc23)cc1	-9.4	+	-69.8	-0.37	-5.2	1.1
FC(F)(F)c1ccc2c(c1)N1CCCC1CN2 (stereo unspecified)	-2.7	+	8.0	0.91	-2.7	1
O=C(NN1CCOCC1)c1cc(S(=O)(=O)Nc2cccc(C(F)(F)F)c2)ccc1Cl	-12.7	i	-1.6	0.8	4.5	1
Cc1ccccc1Cn1cc(NC(=O)CSc2nc3c(c(C(F)(F)F)n2)CCc2ccccc2-3)cn1	-3.5	i	-13.0	x	-1.5	1
CC(=O)Nc1ccc(S(=O)(=O)N2c3ccccc3C(C)=CC2(C)C)cc1	-6.8	+	-6.5	-0.85	-4.2	1
Cc1ccc(C2(C)NC(=O)N(CC(=O)Nc3cc(C)on3)C2=O)cc1 (stereo unspecified)	-11.5	i	5.3	0.08	-3.9	1
O=Cc1c(N2CCN(c3ccccc3)CC2)nc2ccccn2c1=O	-0.5	+	-5.4	-0.13	1.9	1
SMILES	TNAP inh noacc	Autophagy mod	p47phox inh	Ins promoter up	TNAP inh hiacc	TNAP act hi DEA
COc1cccc(CNC23CC4CC(CC(C4)C2)C3)c1OCc1ccccc1	-5.1	+	-6.8	-1.57	-3.5	1
O=C1c2ccccc2C(=O)N1c1ccc(-c2nc3ccccc3o2)cc1	-9.6	+	8.5	-0.08	-0.9	1
Cc1cccc2cc3c(N)c(C(=O)N4CCc5ccccc54)sc3nc12	-9.2	+	-66.8	4.42*	1.0	1
Cc1ccc(C(C)C)c(OCc2nc(-c3nonc3N)no2)c1	-11.3	i	166.2*	0.72	-7.6	1.1
CCOC(=O)c1sc(NS(=O)(=O)c2ccccc2Cl)nc1C	-14.6	i	-3.1	-0.11	-6.3	1.1
Cc1cc(N)ccc1N1CCCC1	5.8	i	97.0*	-0.27	5.5	0.9

Screens from PubChem BioAssay.
